Holding throughout (format): functional
The test system of one assay is SK-MEL-2. The assay is described as follows: Growth inhibition of human SK-MEL-2 cells after 48 hrs by sulforhodamine B assay. The note with it: SK-MEL-2, 48 h. Put shortly: (§1)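 NCI 60-cell-line panel, five-dose run at 10-fold dilutions from 10^-4 to 10^-8 M, 48 h continuous exposure. Viability by SRB protein stain. Percent growth is taken from time-zero, untreated-control and treated absorbances. GI50 is the concentration giving a 50% lower net protein increase than in control cells. TGI is taken at Ti = Tz, LC50 at a 50% loss of initial protein.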
Background: In SRB staining, fixed cells bind dye roughly in proportion to their protein.

The test system of a further assay is T47D. The experiment in a line: Growth inhibition of human T47D cells after 48 hrs by sulforhodamine B assay. In short, it runs like this:
as §1

A further assay relates to HCT-15. The experiment in a line: Growth inhibition of human HCT15 cells after 48 hrs by sulforhodamine B assay. The following applies: HCT-15, 48 h. In short, it runs like this: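 NCI full ~60 cell line panel. Five 10-fold concentrations from 10^-4 to 10^-8 M, 48 h continuous exposure, SRB protein read-out. Time-zero, control and treated absorbances give percentage growth. GI50 is the concentration where [(Ti−Tz)/(C−Tz)]×100 = 50; TGI is where Ti = Tz; LC50 is where [(Ti−Tz)/Tz]×100 = −50.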

The mark [1] stands for this setting: read-out: LC50 (the source's name).

The structures appear in SMILES notation.

For `COc1ccc(-c2nnc(SCC(=O)Nc3ccc(/C(C)=N/O)cc3)n2-c2ccccc2)cc1OC`, the GI50 in the assay with SK-MEL-2 is 5.04 µM; with T47D, 9.45 µM; in the assay with HCT-15, over 100 µM. Besides, the results for the TGI in the assay on SK-MEL-2, in the assay with T47D and in the assay with HCT-15 were 28.8 µM, over 100 µM and over 100 µM, respectively. Besides, the CC50 in the assay on SK-MEL-2 (setting [1]), in the assay on T47D (setting [1]) and in the assay with HCT-15 (setting [1]) was over 100 µM each time.

One may read the GI50 as the concentration at which growth is held to half of that of the control. One may read the TGI as the concentration at which net growth stops. Low values mean greater sensitivity of the cells, high ones lower sensitivity of the cells.

For the origin of these results see ChEMBL document CHEMBL3102806, “1,2,4-Triazole/oxime hybrids as new strategy for nitric oxide donors: Synthesis, anti-inflammatory, ulceroginicity and antiproliferative activities” (Eur J Med Chem, 2014).
